# Source: PubChem
# Sampled rows, rich in hits. Any-hit rate of the full collection: about 4.1%.
# NF-kB expr up = activators of NF-kB expression in neurons, primary screen, cell-based, HTS; human neuronal cells, NF-kB reporter expression; hits give high values; AID 1239, 2008; 1.6% of 190,000 active; fold change at 12.5 µM; in the data active = fold change above about 3.3
# APP 5'UTR act = activators of APP 5'UTR luciferase reporter, primary screen, SH-SY5Y cells; activation, % at 2 µM; 1% of 190,000 active; SH-SY5Y APP 5'UTR luciferase reporter, luminescence; zero percent = DMSO vehicle wells; AID 1276, 2008;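 active = activation above a set limit, based on mean plus 3 SD of controls, cut at about 140% in these data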
# FLuc inh counter = firefly luciferase enzyme inhibitors, primary screen, artefact control for luciferase-based inhibitor screens, biochemical, luminescence, ATPLite. 10 min. Luciferin 4-monooxygenase (Photinus pyralis), P08659. inhibition, % at 10 µM. 1.5% of 200,000 active. AID 1006, 2008;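 active = inhibition above about 50% when tested at 10 µM, limit read from the data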
# Target sequence (P08659 whole entry, looked up): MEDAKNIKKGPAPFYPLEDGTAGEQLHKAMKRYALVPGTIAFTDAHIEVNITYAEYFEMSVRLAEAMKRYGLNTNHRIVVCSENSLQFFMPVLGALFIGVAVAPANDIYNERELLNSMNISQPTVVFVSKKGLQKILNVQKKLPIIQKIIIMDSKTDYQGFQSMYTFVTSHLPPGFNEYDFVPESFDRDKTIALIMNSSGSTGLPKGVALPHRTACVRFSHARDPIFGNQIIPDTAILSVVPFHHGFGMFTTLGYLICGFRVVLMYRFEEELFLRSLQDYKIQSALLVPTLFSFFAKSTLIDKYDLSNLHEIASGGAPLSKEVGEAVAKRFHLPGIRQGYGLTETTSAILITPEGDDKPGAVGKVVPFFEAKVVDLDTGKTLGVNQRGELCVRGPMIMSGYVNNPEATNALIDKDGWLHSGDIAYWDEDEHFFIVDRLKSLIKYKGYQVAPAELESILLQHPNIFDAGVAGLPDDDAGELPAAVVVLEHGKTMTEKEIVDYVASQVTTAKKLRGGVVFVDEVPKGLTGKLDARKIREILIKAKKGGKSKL
# FLuc stim CS = FLuc activators, initial screening, artefact control for FLuc-dependent activation tests, biochemical, ATPlite luminescence; ATPlite luciferase biochemical, 10 min; 0 = ATP-free wells, 1 = DMSO control; activation factor at 10 µM; 200,000 tested, under 10 active; AID 1027, 2008;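 active = luciferase activation factor, scaled between plate controls, of at least 2 with compound at 10 µM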
#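 System: cell-free luciferase reagent; medium: PBS as buffer for the ATP substrate; doses: test compounds dosed from 2 mM stocks in 100% DMSO; incubation: 10 min, room temperature; measured by: luminescence from luciferase reaction; read-out: luciferase activation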
# STAT1 act = STAT1 signaling activators, primary screen, cell-based, HTS, luciferase reporter | NIH 3T3 STAT1-luciferase reporter, IFN-gamma, luminescence; 100% = IFN-gamma alone, no compound | activation (% of control), % at 5.5 µM | 2.6% of 200,000 active | AID 932, 2007;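 active = activation above the screen-wide mean activation plus 3 SD, cut at about 130% in these data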
# Hits are given with their value; n = inactive; x = not tested or not shown.
SMILES,NF-kB expr up,APP 5'UTR act,FLuc inh counter,FLuc stim CS,STAT1 act
CCCC(=O)Nc1ccc(NC(=O)c2ccccn2)cn1,n,n,n,n,141
OCCN1CCOCCN(CCO)CCOCC1,n,n,n,n,n
Cc1ccc2nc(-c3ccc(SCC(=O)N4CCc5ccccc54)nc3)[nH]c2c1,n,n,78,n,131
CCOc1cccc2c1OC(c1cc(OC)c(OC)c(OC)c1)N1N=C(c3ccc(C)o3)CC21 (stereo not drawn),n,137,52,n,n
Cc1ccccc1NC(=O)/C(C#N)=C\c1ccsc1,n,n,n,n,n
COc1ccc(Cl)cc1NC(=O)C1(c2cccs2)CCOCC1,n,n,n,n,n
Cc1ccc(NC(=O)C(=O)N2CCCC2)cc1Cl,n,n,n,n,148
COCCn1c(/C=C/c2ccccc2)nc2ccccc21,3.94,n,85.7,n,146.0
CCOC(=O)N1CCN(c2ccc(O)cc2)CC1,3.5,n,n,n,n
COc1ccc(-c2cc(=O)c3c(O)c(OC)c(O)cc3o2)cc1,9,152,90,n,n
CCOc1ccc(NC(=O)c2cccnc2C(=O)O)cc1,n,n,n,n,n
CCN(CC)CCn1c(=S)[nH]c2cc(C(=O)N3CC=C(c4ccccc4)CC3)ccc2c1=O,n,n,n,n,n
CC1(C)O[C@@H]2C[C@H]3[C@@H]4C[C@H](F)C5=CC(=O)CC[C@]5(C)[C@H]4[C@@H](O)C[C@]3(C)[C@]2(C(=O)CO)O1,n,n,n,n,135
Nc1ccccc1C(=O)/C=C/c1ccc2c(c1)OCO2,7.19,n,61.5,n,n
CCCCCOc1ccc(OC(=O)c2ccncc2)cc1,3.8,n,n,n,n
CN(C)c1oc(/C=C/c2ccccc2)nc1C#N,n,n,n,n,137.5
CN(CCC#N)C(=O)COC(=O)c1ccccc1OCc1ccccc1Cl,n,n,n,n,n
C=CCn1c(=O)c2ccccc2n2c(SCc3nnc(-c4ccccc4Br)o3)nnc12,n,n,n,n,n
COc1ccc(C(=O)NNC(=O)c2ccccn2)cc1,n,n,97,n,n
Fc1ccccc1CSc1nc2ccccc2[nH]1,10.1,198.0,50.9,n,135.7
CCOc1ccc(-c2n[nH]c(C(=O)NN)c2C)cc1,n,n,n,n,128.7
COc1cccc(C(=O)Nc2nnc(C(C)C)s2)c1,x,198,n,n,136
Cc1ccc(S(=O)(=O)c2c(C)nn(C(C)(C)C)c2OC(=O)c2ccc(Br)o2)cc1,n,n,n,n,n
COc1ccc(CN(C(=O)CSc2nnc(-c3c[nH]c4ccccc34)o2)c2ccc(F)cc2)cc1OC,n,n,n,n,n
COC(=O)c1ccc(CNC(=O)COC(=O)C2CCC(C(C)(C)C)CC2)cc1 (stereo not drawn),n,n,n,n,n
SMILES,NF-kB expr up,APP 5'UTR act,FLuc inh counter,FLuc stim CS,STAT1 act
COc1cc(/C=C2\SC(=Nc3ccc(O)cc3)NC2=O)cc(OC)c1O,n,n,n,n,n
O=C(Nc1cccc(F)c1)/C(=C\c1ccco1)NC(=O)c1cccs1,n,n,n,n,n
COCCOc1cc(-n2ccnc2SC)c(Cl)cc1Cl,n,n,n,n,n
CCCCNC(=O)c1cc(-c2ccc(F)cc2)on1,11,n,n,n,136
O=c1c(Cl)c(Cl)cnn1Cc1nnc(-c2ccccc2Br)o1,n,n,n,n,n
COc1cc(CNCCO)cc(Cl)c1OCc1ccc(Cl)cc1Cl,n,n,n,n,n
O=C(C[n+]1cccc(CO)c1)Nc1nc2ccccc2s1,n,n,n,n,n
CCOc1ccc(NC(=O)c2ccccc2O)cc1,6.3,n,87,n,n
Cc1cnc(NC(=O)CSc2nnc(-c3ccccc3)o2)s1,n,n,n,n,128.7
CCOC(=O)C1=C(C)N(CC(C)C)C(=O)C1,n,n,n,n,n
Cc1ccn2cc(C34CC5CC(CC(C5)C3)C4)nc2c1,n,n,n,n,n
COc1cc(-n2nnnc2SC)c(OC)cc1Cl,3.6,n,n,n,n
CCOC(=O)c1sc2nc3c(SCC(=O)O)cc(C(=O)c4ccccc4O)cn3c(=O)c2c1C,n,n,79.4,n,n
